# Most compounds without a hit are left out; they make up all but 3.5% or so of the library.
# Ecoli rRNA inh – inhibits bacterial ribosomal RNA function over humanized ribosomes; E. coli WT GFP vs humanized-ribosome RFP mutants, fluorescence, 24 h; stronger effect = lower value; DMSO median 0, no signal -100; GFP signal change (wild-type ribosome), % (no concentration beside the values); actives 1.6% (n = 350,000); AID 720706;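 active = significant combined selectivity score with lowered wild-type GFP, culture density cut under 30%, mutant RFP and density less affected; inactive = any of these conditions unmet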
# PglD inh – PglD (C. jejuni) enzyme inhibition; purified PglD enzyme, DTNB colorimetric CoA detection; inhibition, % at 12.5 µM; actives 0.098% (n = 360,000); AID 602405; in the data active = inhibition above about 16%, passing the limit was not always enough; inconclusive = no clear call, values can overlap the other calls
# PGC1a acetyl inh – lowers PGC1a acetylation signal in U2OS cells; AlphaScreen anti-acetyl-lysine; with virally co-expressed GCN5 acetyltransferase; actives 0.17% (n = 350,000); inhibition, % at 15.6 µM;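 active = every replicate shows inhibition of at least 40%; inconclusive = mean inhibition at least 40% but some replicate below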;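 also: 0% = neutral control wells and 100% = positive control wells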
# DENV2 CPE – inhibitors of DENV2 cytopathic effect; DENV2-infected cells, cytopathic effect rescue, plate reader; CPE inhibition, % at 9.99 µM; actives 1.7% (n = 350,000); AID 651640; in the data active = CPE inhibition above about 20%, passing the limit was not always enough; inconclusive = no clear call, values can overlap the other calls; tested in BHK-21 cells;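 also: 0% = median of neutral control wells and 100% = median of positive control wells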
# FN deposit inh – fibronectin deposition inhibition | AID 743247 | AH1F fibroblasts, Alexa488-fibronectin deposition fluorescence, overnight | actives 0.086% (n = 350,000) | inhibition, % at 12.6 µM;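 active = mean inhibition across replicates of 30% or more, regardless of how many single replicates reach that level; inconclusive = mean under 30% yet at least half of replicates reach 30%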;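 also: positive control wells lacked labelled fibronectin entirely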
#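 Material – AH1F fibroblast monolayer, labelled fibronectin deposition · Reagent – labelled fibronectin 24 nM · Timing – 1 h adhesion, overnight exposure · Measured by – fluorescence at 485 nm excitation, 525 nm emission · Read-out – inhibition of fibronectin deposition signal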
# Env fusion inh – HIV envelope-mediated fusion inhibition; HeLa-JRFL Env/CEM21 cell fusion, luciferase; inhibition, % at 12.3 µM; actives 1.1% (n = 360,000);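 active = mean replicate inhibition score of at least 50 and every replicate individually at or above 50; inconclusive = only one of the two criteria met; inactive = mean below 50 and not all replicates reaching 50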;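 also: 0% = plate neutral controls and 100% = maraviroc near 300 nM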
# * = called active by the depositor; ? = inconclusive; nt = not tested or not shown; ! = not confirmed by another sample; [ ] = remark or other dose.
SMILES,Ecoli rRNA inh,PglD inh,PGC1a acetyl inh,DENV2 CPE,FN deposit inh,Env fusion inh
CCC1(C)Cc2ccccc2-c2nc(SC)[nH]c(=O)c21 (stereo not given),1,nt,nt,-4,-7,80*
COc1cccc(CNC(=O)C[C@H]2CC[C@H]3[C@@H](COc4ccc(NC(C)=O)cc4C(=O)N3C)O2)c1,2,nt,-5,28*,nt,nt
O=C(c1ccc(Cl)cc1)C(Cn1cncn1)C(Sc1ccccc1)c1ccccc1 (stereo not given),nt,-1,61*,nt,nt,nt
COc1ccc(NC(=O)N2[C@@H]3CNC[C@H]2C3c2ccc(-c3ccccc3)cc2)cc1 (stereo not given in full),-11,nt,10,?,4,nt
CC(C)CC#Cc1ccc2c(c1)O[C@H](CN(C)S(=O)(=O)c1cccc(F)c1)[C@H](C)CN([C@H](C)CO)S2(=O)=O,5,-2,-12,22*,nt,44[16.7 µM]
Fc1cccc(CN2C[C@@H]3N[C@H](C2)C3c2ccc(-c3ccccc3)cc2)c1 (stereo not given in full),-55,nt,97*!,3,-9,nt
COc1ccc(NC(=O)N(C)C[C@H]2Oc3ccc(NC(=O)Nc4c(C)noc4C)cc3C(=O)N([C@@H](C)CO)C[C@H]2C)cc1,1,-1,3,3,nt,5[16.7 µM]
Cc1nc2ccc(NC(=O)c3ccc(Cl)c(NC(=O)c4cccs4)c3)cc2s1,nt,-3,25,nt,nt,nt
CCOC(=O)CSc1nc(Cc2ccccc2)nc2ccccc12,-39,nt,nt,nt,-7,56*
C=C[C@@H](COC(=O)c1ccc([N+](=O)[O-])cc1)N(Cc1ccc(OC)cc1)S(=O)(=O)c1ccc(Br)cc1,nt,-1,-8,24*,nt,2[16.7 µM]
COc1ccc(OC)c(/C=N/NC(=O)c2[nH]ncc2Br)c1,11,11,?,1,9,-3
CO[C@@H]1CN(C)C(=O)c2cc(NS(C)(=O)=O)ccc2OC[C@H](C)N(CC2CCOCC2)C[C@@H]1C,1,-1,13,-3,5,-4[16.7 µM]
COc1ccc(N2CCN(C(=O)CCc3c[nH]c4ccccc34)CC2)cc1,-13,nt,-12,0,-3,23
C[C@H]1CN([C@@H](C)CO)S(=O)(=O)c2ccc(-c3cccc(C#N)c3)cc2O[C@@H]1CN(C)C(=O)c1cccnc1,-1,0,16,-3,4,-11[16.7 µM]
C[C@@H]1CN([C@H](C)CO)C(=O)c2ccccc2-c2ccccc2CO[C@@H]1CN(C)C(=O)[C@H]1CCCN1C,0,1,7,79*,-5,-5[16.7 µM]
Nc1cc2ccncc2c2ccccc12,8,-3,?,-3,12,62*
COc1ccc(N(C(=O)Cc2cccs2)C(C(=O)NC2CCCC2)c2ccncc2)cc1OC (stereo not given),7,-2,14,2,2,-1
COc1ccc(Cl)cc1NC(=O)NC1CCCCC1,nt,-3,-4,nt,nt,nt
Cc1ccc(C2(C)NC(=O)N(CCOc3ccccc3)C2=O)cc1 (stereo not given),-33*,-3,nt,nt,nt,nt
CC(=O)N/C(=C\c1ccccc1)C(=O)OCC(=O)c1ccccc1,-1,-2,nt,-1,1,-3
C/C=C/c1ccc(C2[C@H]3CNC[C@@H]2N3C(=O)NCCC)cc1 (stereo not given in full),5,nt,9,25*!,-8,nt
C[C@@H]1CCCCO[C@@H](CN(C)Cc2ccccc2)[C@@H](C)CN([C@H](C)CO)C(=O)c2cc(NC(=O)Nc3ccc4c(c3)OCO4)ccc2O1,3,0,-12,13,5,-35[16.7 µM]
CN(C)C(=O)c1ccc(-c2ccc(C3[C@H]4CNC[C@@H]3N4C(=O)NC3CCCC3)cc2)cc1 (stereo not given in full),2,nt,nt,72*,-3,nt
COc1ccccc1N1CCN(C(=O)CSc2nnc3n2C(C)(C)Cc2ccccc2-3)CC1,nt,4,-1,nt,-12,74*
COCC(=O)N1CC2(CN(C(=O)c3cccnc3)C2)c2c([nH]c3cc(OC)ccc23)[C@@H]1CO,4,nt,6,2,nt,nt
SMILES,Ecoli rRNA inh,PglD inh,PGC1a acetyl inh,DENV2 CPE,FN deposit inh,Env fusion inh
C#CCN(C[C@@H]1[C@@H](OC(=O)NCC2CCCCC2)[C@@H](OC(=O)NCC2CCCCC2)Cn2c(=O)ccc(=O)n21)S(=O)(=O)c1ccc(C)cc1,3,-5,91*,nt,-21,nt
O=C1C=CC(c2c[nH]c3ccccc23)CC1 (stereo not given),-14*,nt,nt,-5,-14,12
COCC(=O)N(C)C[C@@H]1[C@H](c2ccc(-c3ccccc3)cc2)[C@@H](CO)N1C(C)=O,-2,4,2,-17,2,nt
Cc1ccc(C2(O)C(=O)c3ccccc3C2=O)c(O)c1C,-16,-3,-10,-3,0,-1
Cc1ccc(S(=O)(=O)N2C[C@H]3[C@H]4C(=O)N(Cc5ccccc5)C(=O)[C@H]4CC(=O)[C@H]3[C@@H]2c2ccccc2F)cc1,5,-6,-16,-6,-2,?
COc1ccc(NC(=O)Nc2ccc3c(c2)C(=O)N([C@H](C)CO)C[C@H](C)[C@H](CN(C)C(=O)Nc2ccc4c(c2)OCO4)OCCCC[C@@H](C)O3)cc1,5,5,-6,40*,nt,-7[16.7 µM]
O=C(Nc1ccccc1)Nc1nc(-c2ccc(Cl)cc2)cs1,-18*,-2,2,nt,-4,nt
COc1ccc(Nc2ncnc3ccccc23)cc1,nt,-7,15,nt,nt,nt
COc1ccc(NCN2C(=O)CCC2=O)cc1,nt,-4,10,nt,nt,nt
COCC#Cc1cnc2c(c1)C(=O)N([C@H](C)CO)C[C@H](C)[C@@H](CN(C)C)O2,8,-1,9,nt,0,-10[16.7 µM]
NC(=O)c1nsc(C(=O)N(c2ccccc2)C(C(=O)NC2CCCC2)c2ccc3ncccc3c2)c1N (stereo not given),7,0,nt,39*,2,6
CC(C)C[C@@H]1CC2=C(C(=O)OC(C)(C)O2)[C@H](CCc2ccccc2)O1,15,nt,nt,29*,-4,25
C[C@@H]1CN([C@H](C)CO)C(=O)c2cc(NC(=O)Cc3cn(C)c4ccccc34)ccc2O[C@H]1CN(C)C,6,-9,-6,-2,nt,nt
C[C@@H]1CN([C@@H](C)CO)C(=O)c2cc(C#CCN(C)C)cnc2O[C@H]1CN(C)Cc1cccc(C(=O)O)c1,0,2,3,-5,nt,-1[16.7 µM]
COc1ccc(S(=O)(=O)N(C)C[C@H]2OCCCC[C@H](C)Oc3ccc(NC(=O)Cc4ccccc4)cc3C(=O)N([C@@H](C)CO)C[C@@H]2C)cc1,0,3,6,27*,-4,-71[16.7 µM]
CCN(C[C@H]1N[C@@](CC)(C(=O)OC)[C@H]2C(=O)N(Cc3ccccc3)C(=O)[C@@H]12)C(=O)Nc1ccc(C(F)(F)F)cc1,-33,-2,-5,3,0,50

# Screening data as filed in PubChem.
